M1 agonist – activates the M1 muscarinic receptor; CHO-M1 cells, Fluo-4 calcium fluorescence, agonist mode; hits give high values; B-score at 10 µM; actives 3% (n = 64,000); AID 626;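 active means fluorescence rise, raw or as B-score row- and column-corrected plate score, outside the 99.7% band of its plate's samples, either direction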
M1 antagonist – antagonists of rat M1 muscarinic receptor; P08482; CHO-M1 cells, Fluo-4 calcium, ACh EC80 antagonist mode; hits give low values; B-score at 10 µM; actives 3.4% (n = 64,000); AID 628;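 active means calcium fluorescence response, raw or row-and-column corrected B-score, differing from the plate sample mean either way at a set confidence level, mostly lower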
Target sequence (P08482 whole entry, looked up): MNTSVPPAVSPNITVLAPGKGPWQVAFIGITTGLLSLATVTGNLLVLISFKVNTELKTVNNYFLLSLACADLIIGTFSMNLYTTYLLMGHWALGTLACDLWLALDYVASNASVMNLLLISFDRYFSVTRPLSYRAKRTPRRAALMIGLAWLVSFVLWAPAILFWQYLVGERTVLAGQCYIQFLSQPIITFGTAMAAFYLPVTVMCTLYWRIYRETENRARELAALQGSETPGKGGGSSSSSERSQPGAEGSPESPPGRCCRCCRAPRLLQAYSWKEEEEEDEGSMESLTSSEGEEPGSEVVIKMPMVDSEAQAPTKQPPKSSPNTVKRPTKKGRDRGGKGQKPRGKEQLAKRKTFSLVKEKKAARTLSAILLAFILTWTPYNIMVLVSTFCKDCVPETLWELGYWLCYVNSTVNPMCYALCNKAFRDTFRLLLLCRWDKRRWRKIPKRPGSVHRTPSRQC
RORa activator – activates the human nuclear receptor RORA; P35398; actives 1.5% (n = 65,000); CHO-K1 Gal4-RORA LBD luciferase reporter, luminescence; percent increase over mock-subtracted basal signal; activation, % at 10 µM;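 active means activation above the mean of all tested compounds plus 3 SD, cut at about 49% in these data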
S1P3 ag – agonists of human S1P3 receptor; Q99500; S1P3 NFAT-BLA reporter cells, agonism, FRET ratio; relative to 1 µM S1P, basal subtracted; activation, % at 4.5 µM; actives 0.1% (n = 60,000);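 active means activation above the screen-wide mean plus 3 SD, cut at about 4.5% in these data, passing the limit was not always enough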
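Material: Human S1P3 NFAT-BLA reporter CHO cells | Incubation: Overnight plating, 4 h compound 37 °C, 2 h substrate RT | Signal: FRET β-lactamase substrate fluorescence, excitation 405 nm, 460/535 nm emission ratio, background-subtracted | Compound: 4.5 µM final, single dose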
S1P1 ag pot – S1P1 (human) agonism or agonism potentiation. S1P1 CRE-bla cells, forskolin, beta-lactamase FRET, potentiator mode; S1P1 agonist co-added at EC20, 2 nM; 100% = saturating reference agonist, 0% = basal. P21453. activation, % at 9.5 µM. AID 449. actives 0.57% (n = 56,000);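 active means activation above a cutoff set at the mean activation of all tested compounds plus 3 SD, cut at about 54% in these data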;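 further: forskolin at 4 µM as EC80 and the EC20 agonist is SEW2871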
SF1 activator – activates the human nuclear receptor SF-1; CHO-K1 Gal4-SF-1 LBD luciferase reporter; % increase over DMSO SF-1-specific signal; activation, % at 10 µM; actives 1.9% (n = 65,000); AID 522;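 active means activation above the mean activation of all tested compounds plus 3 SD, cut at about 50% in these data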
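Material: CHO-K1 cells with Gal4–hSF-1 LBD chimera plus Gal4-driven luciferase / Input: 4,000 CHO-K1 cells per well / Incubation: compound exposure 20 h at 37 °C / Signal: luminescence read 15 min after SteadyLite luciferase reagent, after room-temperature equilibration / Read-out: percent activation versus DMSO / Benchmarks: DMSO negative control and −SF1 background wells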
M1 antag conf – confirmation of rat M1 muscarinic receptor antagonists; calcium response (max-min fluorescence) at 10 µM; shares compounds with M1 antagonist; actives 43% (n = 1,700); CHO-M1 cells, Fluo-4 calcium, ACh EC80 antagonism; hits give low values;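 active means calcium response below the same-plate mean of wells given acetylcholine alone at its 80%-effect dose, minus 3 SD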
mGluR4 antag – mGluR4 (human) activity, M1 antagonist secondary assay; fluorescence response (max-min) at 10 µM; CHO-mGluR4 calcium flux, Fluo-4 fluorescence, glutamate EC80; hits give low values; actives 0.9% (n = 1,700); AID 678; shares compounds with M1 antagonist;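 active means fluorescence response below the plate's average for near-maximal glutamate wells, less 3 SD of those wells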;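 further: raw unnormalized fluorescence span taken in the window right after glutamate addition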
Hits are given with their value; . = inactive; / = no result given. In the library only some 8.8% were active in any assay of this set; here they are far more common.

SMILES	M1 agonist	M1 antagonist	RORa activator	S1P3 ag	S1P1 ag pot	SF1 activator	M1 antag conf	mGluR4 antag
OCC1CCCN(Cc2ccc(-c3ccccc3)cc2)C1 (stereo not given)	.	-2.9	.	.	.	.	392	.
Cc1ccc2[nH]c3c(N4CCCCCC4)ncnc3c2c1	.	-2.7	.	.	97	.	387	178
O=c1nc(NCc2ccco2)sc2ncccc12	.	.	.	.	.	.	/	/
COc1ccc(OC)c(C(O)c2coc3ccc(O)c(CN4CCOCC4)c23)c1 (stereo not given)	.	.	.	.	.	.	/	/
COC(=O)/C=c1/s/c(=C(\C#N)C(=O)NCc2ccco2)n(-c2ccccc2)c1=O	.	-2.23	.	.	.	.	.	.
CCN(C1CCCCC1)S(=O)(=O)c1ccc(S(=O)(=O)N2CCN(CCC#N)CC2)cc1	.	-1.52	.	.	.	.	327	.
COc1ccc(N2CCN(c3nc4c(c(=O)[nH]c(=O)n4C)n3CCCc3ccccc3)CC2)cc1	.	.	.	.	.	.	/	/
CCCC(=O)N1CCN(S(=O)(=O)c2cc(Cl)ccc2OC)CC1	.	.	.	.	.	.	/	/
CN(Cc1ccccc1)c1nc2c(c(=O)[nH]c(=O)n2C)n1CCOc1ccccc1	.	.	.	.	.	.	/	/
CC(C)c1ccc(O)c(N)c1	.	-2.63	.	.	.	.	.	.
CC(C)NC(=O)Cn1c(SCC(=O)N2CCCCCC2)nc2ccccc21	.	.	.	.	.	.	/	/
CCN(CC(=O)NC1CCCCC1)S(=O)(=O)c1ccc(Cl)cc1	.	-3.2	.	.	.	.	.	.
O=C1CC(C2CCCO2)C(=O)N1Cc1ccccc1 (stereo not given)	.	.	/	/	/	/	/	/
O=C1C(=O)N(CCCn2ccnc2)C(c2cccnc2)/C1=C(/O)c1ccc(Br)cc1 (stereo not given)	.	.	.	/	/	.	/	/
CCN1C2=NCCCN2c2cc(C)c(C)cc21	.	.	.	.	.	.	/	/
CCCn1c(N)c(Sc2ccc(Cl)cc2)c(=O)n(CCC)c1=O	.	.	.	.	.	.	/	/
Cn1c(=O)c2cc(S(=O)(=O)N3CCC(c4ccccc4)CC3)ccc2n(C)c1=O	.	.	.	.	/	.	/	/
CCn1c(=O)cc(OCC(=O)N2CCN(C(=O)c3ccco3)CC2)c2ccccc21	.	.	.	.	.	.	/	/
Cc1cc(C)n(S(=O)(=O)c2ccc(C(C)(C)C)cc2)n1	.	-8.7	.	.	.	.	20	.
COc1cccc(OCCCCSc2ncccn2)c1	.	.	.	.	.	.	/	/
CCn1c(CNc2ccc(F)cc2)nnc1SCCN1CCCCC1	.	-3.3	.	.	.	.	570	.
O=C(c1cc(-c2ccco2)on1)N1CCN(C(c2ccccc2)c2ccccc2)CC1	.	-2.75	.	.	59.8	.	.	.
Cc1ccc(-n2c(C)cc(C(=O)CSc3nncs3)c2C)cc1	.	.	.	.	.	.	/	/
COc1ccc(-c2[nH]ncc2-c2cnn(-c3ccccc3)c2)c(O)c1	.	-3.27	/	/	/	/	.	.
O=C(CN1C(=O)c2ccccc2C1=O)N1CCCCC1	.	.	.	.	.	.	/	/
SMILES	M1 agonist	M1 antagonist	RORa activator	S1P3 ag	S1P1 ag pot	SF1 activator	M1 antag conf	mGluR4 antag
Clc1ccc(-n2nnnc2-c2ccccc2)cc1Cl	.	-2.6	.	.	.	.	.	.
COc1ccc(C2=NOC3(CC(=O)N(c4ccc(C)cc4)C3=O)C2)c(OC)c1 (stereo not given)	.	.	.	.	.	.	/	/
CC(C)Cn1c(SCC(=O)N2CCN(S(=O)(=O)c3ccccc3)CC2)nc2ccccc21	.	-2.59	.	.	.	.	348	.
O=C(NC1CCCCC1)c1noc2c1CCCCC2	.	-1.9	.	.	.	.	.	.
Clc1cccc(-c2nnc(-c3ccccc3)o2)c1	.	-1.71	.	.	.	.	.	.
CCOc1cc(C#N)c(NC(=O)c2ccco2)cc1OCC	.	-11	.	.	.	.	.	.
Cc1nn2c(=O)nc3sc4c(c3c2[nH]c1=O)CCCC4	.	.	.	.	/	.	/	/
O=C(c1ccc2c(=O)n(-c3ccccc3)c(=O)[nH]c2c1)N1CCCCC1	.	.	.	.	.	.	/	/
CC(=O)c1cccc(NC(=O)NC2CCCCC2)c1	.	.	.	.	.	.	/	/
CCOc1ccc(CN(CCO)CCO)cc1C(=O)OC	.	.	.	.	.	.	/	/
CCCc1[nH]nc2c1C(Cc1ccccc1)C(C#N)=C(N)O2 (stereo not given)	.	-2.2	.	.	.	.	.	.
O=C(NCCN1CCCCCC1)c1ccc(CS(=O)(=O)c2ccc(Br)cc2)o1	.	-3	.	.	.	.	470	.
CCOC(=O)N1CCN(C(=O)c2ccc3c(=O)n(CCOC)c(=O)[nH]c3c2)CC1	.	-2.06	.	/	/	.	.	.
O=C(NCC1CCC(C(=O)O)CC1)c1cccnc1 (stereo not given)	.	.	.	.	.	.	/	/
CC(C)Oc1ccc(N2CC(C(=O)Nc3ccc4c(c3)OCO4)CC2=O)cc1 (stereo not given)	.	.	.	.	.	.	/	/
CCOC(=O)c1cncc(NC(=O)c2ccccc2)c1	.	.	.	.	.	.	/	/
CCc1c(C(=O)NC2CCCC2)csc1C	.	-2.2	.	.	.	.	.	.
O=C(Nc1ccc2c(c1)OCO2)C1CCN(Cc2cnn(-c3ccccc3)c2-n2cccc2)CC1	.	-2.1	.	/	/	.	.	.
C#CCOC(=O)c1ccccc1C(=O)OCC#C	.	.	.	.	.	.	/	/
CCOC(=O)C1CCN(S(=O)(=O)c2c(C)n[nH]c2C)CC1	.	.	.	.	.	.	/	/
COc1ccc2oc(=O)c(C(=O)N3CCN(c4ccccc4)CC3)cc2c1	.	.	.	.	.	.	/	/
CC(C)C[C@H](NC(=O)OC(C)(C)C)c1nnc(SCc2cccc(F)c2)o1	.	.	.	.	.	.	/	/
Nc1nc(CSc2nc3ccccc3[nH]2)cs1	.	.	.	.	.	.	/	/
COc1cccc(C2=CC(c3ccc(OC)c(OC)c3OC)n3nnnc3N2)c1 (stereo not given)	.	.	.	.	.	.	/	/
